Laboratory results reported in ChEMBL document CHEMBL4732208, “Discovery of novel N-alkylcytidines as promising antimicrobial agents” (Eur J Med Chem, 2021).
In brackets after ≈: the same amount, converted by molar mass. Activity calls are given as the source filed them. The rule behind the calls is not given here.

Columns and labels:
[1] = Cytotoxicity against human A549 cells by MTT assay; assay type: cell-based
In short: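 Adherent A549 cells passaged in DMEM with 10% fetal calf serum and 2 mM glutamine, at 37 °C, 5% CO2, 90% humidity. MTT test. CC50 is the concentration that inhibits culture growth by 50%.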

[2] = Chemical stability of compound in pH 2.2 at 5 mg measured after 7 days by TLC analysis; assay type: physicochemical; settings: pH 2.2, 168 h, time 7 day
In short: (§1)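 Compound incubated at 37 °C in 0.2 M glycine/HCl (pH 2.2), 0.1 M potassium phosphate (pH 7.5) or 0.2 M glycine/NaOH (pH 9.0). Followed for 24 h and up to over a week.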

Bacillus subtilis = assay: Antibacterial activity against Bacillus subtilis ATCC 6633; assay type: functional
In short: (§2)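 Strains grown in modified Gause's nutrient medium N 2, inoculum 10⁶ cells/ml. Test compound dissolved in 50% aqueous methanol, added at ten volume percent of the medium. Growth controls: medium without additions, medium with solvent mixture, and clinical antibiotics (amikacin, ciprofloxacin, isoniazid, rifampicin, oxacillin, vancomycin).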

[3] = Chemical stability of compound in pH 7.5 at 5 mg measured after 7 days by TLC analysis; assay type: physicochemical; settings: pH 7.5, 168 h, time 7 day; in short: as §1
[4] = tested on: Mycolicibacterium smegmatis; assay: Antibacterial activity against Mycobacterium smegmatis VKPM Ac-1339; assay type: functional; in short: as §2
[5] = Chemical stability of compound in pH 9 at 5 mg measured after 24 hrs by TLC analysis; assay type: physicochemical; settings: pH 9, 24 h; in short: as §1
[6] = tested on: Leuconostoc mesenteroides; assay: Antibacterial activity against Leuconostoc mesenteroides VKPM B-4177; assay type: functional; in short: as §2
[7] = tested on: Mycolicibacterium smegmatis; assay: Antibacterial activity against Mycobacterium smegmatis mc2155; assay type: functional
In short: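 Strains were grown in modified Gause's nutrient medium N 2 at 10⁶ cells/ml. The compound was dissolved in 50% aqueous methanol and added at 10 volume percent of the medium. Controls were untreated cultures, medium with the solvent mixture, and clinical antibiotics.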

Staphylococcus aureus [8] = assay: Antibacterial activity against Staphylococcus aureus INA 00761; assay type: functional; in short: as §2
[9] = Metabolic stability in human serum assessed as half life at 100 mM measured for 24 hrs by HPLC/TLC analysis; assay type: ADME, cell-free
[10] = Aqueous solubility of compound; assay type: physicochemical; settings: buffer
Micrococcus luteus = assay: Antibacterial activity against Micrococcus luteus NCTC 8340; assay type: functional; in short: as §2
Staphylococcus aureus [11] = assay: Antibacterial activity against Staphylococcus aureus FDA 209 P; assay type: functional; in short: as §2
Aspergillus versicolor [12] = assay: Antifungal activity against Aspergillus versicolor SRX7729182 STG-25G assessed as reduction in fungal growth at 0.1 to 3.5 mM measured for 24 days by drop dilution assay relative to control; assay type: functional; settings: dose 0.1-3.5 mM, time 24.0 day
In short: (§3)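 Drop-dilution method. Suspension plated on CDA with or without compound (screening range 0.1–3.5 mM); 5-fluorocytosine positive control. Incubated at 26 °C. Inhibition % = (Dc−Dt)/Dc × 100 from colony diameters; triplicate, repeated at least twice.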

Alternaria chartarum = assay: Antifungal activity against Ulocladium chartarum SRX7729176 STG-36 assessed as reduction in fungal growth at 0.1 to 3.5 mM measured for 24 days by drop dilution assay relative to control; assay type: functional; settings: dose 0.1-3.5 mM, time 24.0 day; in short: as §3
Microascus paisii = assay: Antifungal activity against Microascus-paisii SRX7729192 STG-103 assessed as reduction in fungal growth at 0.1 to 3.5 mM measured for 24 days by drop dilution assay relative to control; assay type: functional; settings: dose 0.1-3.5 mM, time 24.0 day; in short: as §3
[13] = tested on: Cladosporium parahalotolerans; assay: Antifungal activity against Cladosporium-parahalotolerans SRX7729188 STG-93B assessed as reduction in fungal growth at 0.1 to 3.5 mM measured for 24 days by drop dilution assay relative to control; assay type: functional; settings: dose 0.1-3.5 mM, time 24.0 day; in short: as §3
Aspergillus creber = assay: Antifungal activity against Aspergillus-creber SRX7729180 STG-57 assessed as reduction in fungal growth at 0.1 to 3.5 mM measured for 24 days by drop dilution assay relative to control; assay type: functional; settings: dose 0.1-3.5 mM, time 24.0 day; in short: as §3
Aspergillus amoenus = assay: Antifungal activity against Aspergillus-amoenus SRX7729194 STG-106 assessed as reduction in fungal growth at 0.1 to 3.5 mM measured for 24 days by drop dilution assay relative to control; assay type: functional; settings: dose 0.1-3.5 mM, time 24.0 day; in short: as §3
Aspergillus versicolor [14] = assay: Antifungal activity against Aspergillus versicolor SRX7729174 STG-25G assessed as reduction in fungal growth at 0.1 to 3.5 mM measured for 24 days by drop dilution assay relative to control; assay type: functional; settings: dose 0.1-3.5 mM, time 24.0 day; in short: as §3
[15] = tested on: Cladosporium halotolerans; assay: Antifungal activity against Cladosporium-halotolerans SRX7729178 STG-52B assessed as reduction in fungal growth at 0.1 to 3.5 mM measured for 24 days by drop dilution assay relative to control; assay type: functional; settings: dose 0.1-3.5 mM, time 24.0 day; in short: as §3
[16] = tested on: Simplicillium lamellicola; assay: Antifungal activity against Simplicilium-lamellicola SRX772919 STG-96 assessed as reduction in fungal growth at 0.1 to 3.5 mM measured for 24 days by drop dilution assay relative to control; assay type: functional; settings: dose 0.1-3.5 mM, time 24.0 day; in short: as §3
Aspergillus = assay: Antifungal activity against Aspergillus SRX7729186 STG-93W assessed as reduction in fungal growth at 0.1 to 3.5 mM measured for 24 days by drop dilution assay relative to control; assay type: functional; settings: dose 0.1-3.5 mM, time 24.0 day; in short: as §3

Structure (SMILES)	CC50 [1]	MIC (Bacillus subtilis)	MIC [4]	MIC [6]	MIC [7]	MIC (Staphylococcus aureus [8])	MIC (Micrococcus luteus)	MIC (Staphylococcus aureus [11])	other results
CCCCCCCCCCCCNc1nc(=O)n([C@H]2C[C@H](OC(=O)OCCOCCOCCO)[C@@H](CO)O2)cc1C	90 µM	68 µM (≈ 39.8 µg/mL)	68 µM (≈ 39.8 µg/mL)	68 µM (≈ 39.8 µg/mL)	68 µM (≈ 39.8 µg/mL)	50 µM (≈ 29.3 µg/mL)	50 µM (≈ 29.3 µg/mL)	50 µM (≈ 29.3 µg/mL)	Stabilty [2]: Stable; Stabilty [3]: Stable; Stabilty [5]: Stable; half-life [9]: ≥ 24 h; solubility [10]: Soluble
CCCCCCCCCCCCCCNc1ccn([C@H]2C[C@H](O)[C@@H](CO)O2)c(=O)n1	90 µM	> 200 µM	> 200 µM	> 200 µM	> 200 µM	> 200 µM	> 200 µM	> 200 µM	–
CCCCCCNc1nc(=O)n([C@H]2C[C@H](O)[C@@H](CO)O2)cc1C	90 µM	> 200 µM	> 200 µM	> 200 µM	> 200 µM	> 200 µM	> 200 µM	> 200 µM	–
O=C(O)c1cn(C2CC2)c2cc(N3CCNCC3)c(F)cc2c1=O [CIPROFLOXACIN]	–	–	12 µM (≈ 3.98 µg/mL)	–	15 µM (≈ 4.97 µg/mL)	12 µM (≈ 3.98 µg/mL)	–	3 µM (≈ 0.994 µg/mL)	–
Cc1onc(-c2ccccc2)c1C(=O)N[C@@H]1C(=O)N2[C@@H]1SC(C)(C)[C@@H]2C(=O)O [OXACILLIN]	–	–	–	–	–	80 µM (≈ 32.1 µg/mL)	–	2.5 µM (≈ 1 µg/mL)	–
CCCCCCCCCCNc1ccn([C@H]2C[C@H](O)[C@@H](CO)O2)c(=O)n1	200 µM	140 µM (≈ 51.4 µg/mL)	140 µM (≈ 51.4 µg/mL)	140 µM (≈ 51.4 µg/mL)	140 µM (≈ 51.4 µg/mL)	> 140 µM	140 µM (≈ 51.4 µg/mL)	> 140 µM	–
CCCCCCCCCCNc1nc(=O)n([C@H]2C[C@H](O)[C@@H](CO)O2)cc1C	156 µM	50 µM (≈ 19.1 µg/mL)	50 µM (≈ 19.1 µg/mL)	50 µM (≈ 19.1 µg/mL)	50 µM (≈ 19.1 µg/mL)	50 µM (≈ 19.1 µg/mL)	50 µM (≈ 19.1 µg/mL)	50 µM (≈ 19.1 µg/mL)	inhibition (Aspergillus versicolor [12]): inactive; inhibition (Alternaria chartarum): inactive; inhibition (Microascus paisii): inactive; inhibition [13]: inactive; inhibition (Aspergillus creber): inactive; inhibition (Aspergillus amoenus): inactive; inhibition (Aspergillus versicolor [14]): inactive; inhibition [15]: inactive; inhibition [16]: inactive; inhibition (Aspergillus): inactive
CN[C@H](CC(C)C)C(=O)N[C@H]1C(=O)N[C@@H](CC(N)=O)C(=O)N[C@H]2C(=O)N[C@H]3C(=O)N[C@H](C(=O)N[C@H](C(=O)O)c4cc(O)cc(O)c4-c4cc3ccc4O)[C@H](O)c3ccc(c(Cl)c3)Oc3cc2cc(c3O[C@@H]2O[C@H](CO)[C@@H](O)[C@H](O)[C@H]2O[C@H]2C[C@](C)(N)[C@H](O)[C@H](C)O2)Oc2ccc(cc2Cl)[C@H]1O [VANCOMYCIN]	–	–	–	> 275 µM	–	–	–	–	–
CCCCCCCCNc1ccn([C@@H]2O[C@H](CO)[C@@H](O)[C@H]2O)c(=O)n1	90 µM	> 200 µM	> 200 µM	> 200 µM	> 200 µM	> 200 µM	> 200 µM	> 200 µM	–
NCC[C@H](O)C(=O)N[C@@H]1C[C@H](N)[C@@H](O[C@H]2O[C@H](CN)[C@@H](O)[C@H](O)[C@H]2O)[C@H](O)[C@H]1O[C@H]1O[C@H](CO)[C@@H](O)[C@H](N)[C@H]1O [AMIKACIN]	–	7 µM (≈ 4.1 µg/mL)	29 µM (≈ 17 µg/mL)	–	50 µM (≈ 29.3 µg/mL)	5 µM (≈ 2.93 µg/mL)	1 µM (≈ 0.586 µg/mL)	3.4 µM (≈ 1.99 µg/mL)	–
CCCCCCCCCCCCNc1ccn([C@H]2C[C@H](O)[C@@H](CO)O2)c(=O)n1	100 µM	70 µM (≈ 27.7 µg/mL)	70 µM (≈ 27.7 µg/mL)	70 µM (≈ 27.7 µg/mL)	70 µM (≈ 27.7 µg/mL)	70 µM (≈ 27.7 µg/mL)	70 µM (≈ 27.7 µg/mL)	70 µM (≈ 27.7 µg/mL)	–
